Calls of active or inactive are those of the source. No cut-off for these calls is given here.
Experiments:
Homo sapiens = assay: Decrease in low density lipoprotein cholesterol level in normal human at 50 to 400 […] by standard enzyme-based colorimetric assay; format: functional, organism-based; parameters: scale not given: the % may be the effect or the level left
Mus musculus [1] = assay: Hepatotoxicity in BALB/c mouse assessed as increase in liver ALT level at 35 mg/kg, ip after 72 hrs; conditions: in vivo
Mus musculus [2] = assay: Hepatotoxicity in BALB/c mouse assessed as increase in liver ALT level at 35 mg/kg, ip after 72 hrs; format: toxicity, organism-based; parameters: dose 35 mg/kg, route intraperitoneal; conditions: in vivo
Outline: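 Single ip injection of 35 mg/kg ASO into male Balb/c mice, 6 weeks old, n = 4 per group, saline control; sacrificed 72 h after dosing and ALT recorded; ANOVA with Tukey's post hoc test.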

Mus musculus [3] = assay: Reduction of PTEN mRNA level in BALB/c mouse liver at 60 mg/kg, ip after 72 hrs; format: functional, organism-based; parameters: dose 60 mg/kg
Mus musculus [4] = assay: Hepatotoxicity in BALB/c mouse assessed as increase in liver ALT level at 35 mg/kg, ip after 72 hrs; conditions: in vivo; remark: listed apart in the source
Mus musculus [5] = assay: Reduction of PTEN mRNA level in BALB/c mouse liver at 37 mg/kg, ip after 72 hrs; format: functional, organism-based; parameters: dose 37 mg/kg
Mus musculus [6] = assay: Toxicity in BALB/c mouse assessed as reduction in body weight at 15 mg/kg, ip administered twice a week for 3 weeks measured after 72 hrs of last dose; format: organism-based; parameters: dose 15 mg/kg, route intraperitoneal; conditions: in vivo
Outline: (§1)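 Male Balb/c mice, 6 weeks old, dosed ip twice weekly for 3 weeks at 0.5, 1.5, 4.7 and 15 mg/kg (two ASOs) or 0.7, 2.3, 7.2 and 23 mg/kg (MOE control); sacrificed 72 h after last dose; ALT, liver PTEN mRNA, liver and spleen weights and body weight gain assessed; ED50 derived; errors as sd.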

Mus musculus [7] = assay: Metabolic stability in BALB/c mouse liver assessed as antisense oligonucleotide level at 18 mg/kg; format: ADME, organism-based; parameters: dose 18 mg/kg; conditions: in vivo
Mus musculus [8] = assay: Toxicity in BALB/c mouse assessed as reduction in body weight at 1.5 mg/kg, ip administered twice a week for 3 weeks measured after 72 hrs of last dose; format: organism-based; parameters: dose 1.5 mg/kg, route intraperitoneal; conditions: in vivo; outline: as §1
Mus musculus [9] = species: Mus musculus; assay: Binding affinity to mouse PTEN mRNA assessed as melting temperature
Outline: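 Tm of ASO–RNA duplex, i.e. melting temperature of the ASO hybridised to its complementary RNA.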

Mus musculus [10] = assay: Hepatotoxicity in BALB/c mouse assessed as increase in liver ALT level at 15 mg/kg, ip administered twice a week for 3 weeks measured after 72 hrs of last dose; format: toxicity, organism-based; parameters: dose 15 mg/kg, route intraperitoneal; conditions: in vivo; outline: as §1
Mus musculus [11] = assay: Hepatotoxicity in BALB/c mouse assessed as increase in liver ALT level at 0.5 mg/kg, ip administered twice a week for 3 weeks measured after 72 hrs of last dose; format: toxicity, organism-based; parameters: dose 0.5 mg/kg, route intraperitoneal; conditions: in vivo; outline: as §1
Mus musculus [12] = assay: Hepatotoxicity in BALB/c mouse assessed as increase in liver ALT level at 1.5 mg/kg, ip administered twice a week for 3 weeks measured after 72 hrs of last dose; format: toxicity, organism-based; parameters: dose 1.5 mg/kg, route intraperitoneal; conditions: in vivo; outline: as §1
Mus musculus [13] = assay: Hepatotoxicity in BALB/c mouse assessed as increase in liver ALT level at 4.7 mg/kg, ip administered twice a week for 3 weeks measured after 72 hrs of last dose; format: toxicity, organism-based; parameters: dose 4.7 mg/kg, route intraperitoneal; conditions: in vivo; outline: as §1
Mus musculus [14] = assay: Reduction of PTEN mRNA level in ip dosed BALB/c mouse liver after 72 hrs; format: functional
Mus musculus [15] = assay: Toxicity in BALB/c mouse assessed as reduction in body weight at 4.7 mg/kg, ip administered twice a week for 3 weeks measured after 72 hrs of last dose; format: organism-based; parameters: dose 4.7 mg/kg, route intraperitoneal; conditions: in vivo; outline: as §1
Mus musculus [16] = assay: Toxicity in BALB/c mouse assessed as reduction in body weight at 0.5 mg/kg, ip administered twice a week for 3 weeks measured after 72 hrs of last dose; format: organism-based; parameters: dose 0.5 mg/kg, route intraperitoneal; conditions: in vivo; outline: as §1
Mus musculus [17] = assay: Reduction of PTEN level in ip dosed BALB/c mouse liver at 37 mg/kg by Western blot analysis; format: functional, organism-based; parameters: dose 37 mg/kg
bEND = assay: Reduction in mouse PTEN mRNA level expressed in mouse bEND cells; format: functional, cell-based
Outline: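 bEND mouse brain endothelial cells transfected with ASO using lipofectin; PTEN mRNA reduction measured over a dose range; IC50 taken from dose-response curves.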

**Q.** For `COCCO[C@@H]1[C@H](SP(=O)(O)OC[C@H]2O[C@@H](n3cc(C)c(=O)[nH]c3=O)[C@H](OCCOC)[C@@H]2SP(=O)(O)OC[C@H]2O[C@@H](n3cc(C)c(N)nc3=O)[C@H](OCCOC)[C@@H]2SP(=O)(O)OC[C@H]2O[C@@H](n3cnc4c(N)ncnc43)C[C@@H]2SP(=O)(O)OC[C@H]2O[C@@H](n3cnc4c(=O)[nH]c(N)nc43)C[C@@H]2SP(=O)(O)OC[C@H]2O[C@@H](n3cc(C)c(=O)[nH]c3=O)C[C@@H]2SP(=O)(O)OC[C@H]2O[C@@H](n3cc(C)c(N)nc3=O)C[C@@H]2SP(=O)(O)OC[C@H]2O[C@@H](n3cc(C)c(=O)[nH]c3=O)C[C@@H]2SP(=O)(O)OC[C@H]2O[C@@H](n3cnc4c(=O)[nH]c(N)nc43)C[C@@H]2SP(=O)(O)OC[C@H]2O[C@@H](n3cc(C)c(N)nc3=O)C[C@@H]2SP(=O)(O)OC[C@H]2O[C@@H](n3cc(C)c(=O)[nH]c3=O)C[C@@H]2SP(=O)(O)OC[C@H]2O[C@@H](n3cc(C)c(=O)[nH]c3=O)C[C@@H]2SP(=O)(O)OC[C@H]2O[C@@H](n3cc(C)c(N)nc3=O)C[C@@H]2SP(=O)(O)OC[C@H]2O[C@@H](n3cnc4c(=O)[nH]c(N)nc43)[C@H](OCCOC)[C@@H]2SP(=O)(O)OC[C@@H]2O[C@H](n3cc(C)c(N)nc3=O)[C@@H](OCCOC)[C@H]2SP(=O)(O)OC[C@@H]2O[C@H](n3cnc4c(N)ncnc43)[C@@H](OCCOC)[C@H]2SP(=O)(O)OC[C@@H]2O[C@H](n3cc(C)c(N)nc3=O)[C@@H](OCCOC)[C@H]2SP(=O)(O)OC[C@@H]2O[C@H](n3cc(C)c(N)nc3=O)[C@@H](OCCOC)[C@H]2O)[C@@H](COP(=O)(O)S[C@H]2[C@@H](OCCOC)[C@H](n3cc(C)c(N)nc3=O)O[C@@H]2COP(=O)(O)S[C@H]2[C@@H](OCCOC)[C@H](n3cnc4c(=O)[nH]c(N)nc43)O[C@@H]2CO)O[C@H]1n1cc(C)c(N)nc1=O`, which Activity (Homo sapiens) is on record?
**A.** The Activity was 6%.

**Q.** Which Activity (Mus musculus [1]) does the source give for `Cc1cn([C@@H]2O[C@@]3(COP(O)(=S)O[C@@H]4[C@@H](OP(O)(=S)OC[C@H]5O[C@@H](n6cc(C)c(=O)[nH]c6=O)[C@H](O)[C@@H]5OP(O)(=S)OC[C@H]5O[C@@H](n6cnc7c(=O)[nH]c(N)nc76)[C@H](O)[C@@H]5OP(O)(=S)OC[C@H]5O[C@@H](n6cnc7c(=O)[nH]c(N)nc76)[C@H](O)[C@@H]5OP(O)(=S)OC[C@H]5O[C@@H](n6ccc(N)nc6=O)[C@H](O)[C@@H]5OP(O)(=S)OC[C@H]5O[C@@H](n6cc(C)c(=O)[nH]c6=O)[C@H](O)[C@@H]5OP(O)(=S)OC[C@H]5O[C@@H](n6cnc7c(=O)[nH]c(N)nc76)[C@H](O)[C@@H]5OP(O)(=S)OC[C@H]5O[C@@H](n6ccc(N)nc6=O)[C@H](O)[C@@H]5OP(O)(=S)OC[C@H]5O[C@@H](n6cnc7c(N)ncnc76)[C@H](O)[C@@H]5OP(O)(=S)OC[C@H]5O[C@@H](n6cnc7c(=O)[nH]c(N)nc76)[C@H](O)[C@@H]5OP(O)(=S)OC[C@@]56CO[C@@H]([C@H](n7cc(C)c(N)nc7=O)O5)[C@@H]6OP(O)(=S)OC[C@@]56CO[C@@H]([C@H](n7cc(C)c(=O)[nH]c7=O)O5)[C@@H]6O)O[C@@H](n5cnc6c(N)ncnc65)[C@@H]4O)CO[C@@H]2[C@@H]3OP(O)(=S)OC[C@@]23CO[C@@H]([C@H](n4cc(C)c(=O)[nH]c4=O)O2)[C@@H]3O)c(=O)nc1N` (some centres undefined) here?
**A.** Its Activity is “Toxic”.

**Q.** And the Activity (Mus musculus [2])?
**A.** The Activity was “Toxic”.

**Q.** And the Activity (Mus musculus [3])?
**A.** Its Activity is “Active”.

**Q.** What about the Activity (Mus musculus [4]) of the same compound?
**A.** The Activity was “Toxic”.

**Q.** And the Activity (Mus musculus [5])?
**A.** Its Activity is “Active”.

**Q.** `Cc1cn([C@@H]2O[C@@]3(COP(O)(=S)O[C@H]4[C@H]5O[C@H](C)[C@]4(COP(O)(=S)O[C@H]4C[C@H](n6cc(C)c(=O)[nH]c6=O)O[C@@H]4COP(O)(=S)O[C@H]4[C@@H](O)[C@H](n6cnc7c6N=CNC7N)O[C@@H]4COP(O)(=S)O[C@H]4[C@@H](O)[C@H](n6cnc7c(=O)[nH]c(N)nc76)O[C@@H]4COP(O)(=S)O[C@H]4[C@@H](O)[C@H](n6ccc(N)nc6=O)O[C@@H]4COP(O)(=S)O[C@H]4[C@@H](O)[C@H](n6cnc7c(N)ncnc76)O[C@@H]4COP(O)(=S)O[C@H]4[C@@H](O)[C@H](n6ccc(N)nc6=O)O[C@@H]4COP(O)(=S)O[C@H]4[C@@H](O)[C@H](n6cc(C)c(=O)[nH]c6=O)O[C@@H]4COP(O)(=S)O[C@H]4[C@@H](O)[C@H](n6cnc7c(=O)[nH]c(N)nc76)O[C@@H]4COP(O)(=S)O[C@H]4[C@@H](O)[C@H](n6cnc7c(=O)[nH]c(N)nc76)O[C@@H]4COP(O)(=S)O[C@H]4[C@@H](O)[C@H](n6ccc(N)nc6=O)O[C@@H]4COP(O)(=S)O[C@H]4[C@H]6O[C@H](C)[C@]4(COP(O)(=S)O[C@H]4[C@H]7O[C@H](C)[C@]4(CO)O[C@H]7n4ccc(=O)[nH]c4=O)O[C@H]6n4cc(C)c(N)nc4=O)O[C@H]5n4ccc(=O)[nH]c4=O)[C@@H](C)O[C@@H]2[C@@H]3O)c(=O)nc1N` (some centres undefined) was tested. Which Activity (Mus musculus [6]) did it give?
**A.** Its Activity is “Toxic”.

**Q.** And the Stability (Mus musculus [7])?
**A.** The Stability was 25 µg/g.

**Q.** What about the Activity (Mus musculus [8]) of the same compound?
**A.** Its Activity is “Toxic”.

**Q.** And the Tm (Mus musculus [9])?
**A.** Its Tm is 58.9 °C.

**Q.** What about the Activity (Mus musculus [10]) of the same compound?
**A.** The Activity was “Toxic”.

**Q.** What about the Activity (Mus musculus [11]) of the same compound?
**A.** The Activity was “Toxic”.

**Q.** What about the Activity (Mus musculus [12]) of the same compound?
**A.** Its Activity is “Toxic”.

**Q.** And the Activity (Mus musculus [13])?
**A.** Its Activity is “Toxic”.

**Q.** What about the ED50 (Mus musculus [14]) of the same compound?
**A.** The ED50 was 13 mg/kg.

**Q.** What about the Activity (Mus musculus [15]) of the same compound?
**A.** Its Activity is “Toxic”.

**Q.** What about the Activity (Mus musculus [16]) of the same compound?
**A.** The Activity was “Toxic”.

**Q.** And the Activity (Mus musculus [17])?
**A.** The Activity was “Active”.

**Q.** What about the IC50 (bEND) of the same compound?
**A.** The IC50 was 10.3 nM.
